Columns and labels:
Details in all cases: tested as the 18F-labelled form
Rattus norvegicus [1] = species on record: Rattus norvegicus; experiment: Regional uptake of [18F]AFA in cerebellum of rat pretreated with compound nisoxetine; n=3; format: functional, organism-based
Procedure, shortened: (§1)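 Male Sprague-Dawley rats, three per group, received blocker (2 mg/kg iv in saline) or saline only (controls) 10–15 min before about 20 µCi of tail-vein F-18 radioligand. Killed 60 min after tracer. Blood and brain regions weighed and gamma-counted. %ID/g was decay- and tail-corrected; mean ± SD.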

Rattus norvegicus [2] = species on record: Rattus norvegicus; experiment: Regional uptake of [18F]AFA in cerebellum of rat pretreated with compound citalopram; n=3; format: functional, organism-based; procedure, shortened: as §1
Rattus norvegicus [3] = species on record: Rattus norvegicus; experiment: Regional uptake of [18F]AFA in cerebellum of rat pretreated with compound 7d; n=3; format: functional, organism-based
Rattus norvegicus [4] = species on record: Rattus norvegicus; experiment: Regional uptake of [18F]AFA in hypothalamus of rat pretreated with compound GBR-12935; n=3; format: functional, organism-based; procedure, shortened: as §1
Rattus norvegicus [5] = species on record: Rattus norvegicus; experiment: Regional uptake of [18F]AFA in hypothalamus of rat pretreated with compound 7d; n=3; format: functional, organism-based
[6] = target: Sodium-dependent serotonin transporter (Rattus norvegicus) (UniProt P31652); experiment: Specific binding of [18F]AFA in rat hypothalamus after citalopram treatment; n=3; format: functional, tissue-based
Chain of Sodium-dependent serotonin transporter (Rattus norvegicus) (P31652 whole entry): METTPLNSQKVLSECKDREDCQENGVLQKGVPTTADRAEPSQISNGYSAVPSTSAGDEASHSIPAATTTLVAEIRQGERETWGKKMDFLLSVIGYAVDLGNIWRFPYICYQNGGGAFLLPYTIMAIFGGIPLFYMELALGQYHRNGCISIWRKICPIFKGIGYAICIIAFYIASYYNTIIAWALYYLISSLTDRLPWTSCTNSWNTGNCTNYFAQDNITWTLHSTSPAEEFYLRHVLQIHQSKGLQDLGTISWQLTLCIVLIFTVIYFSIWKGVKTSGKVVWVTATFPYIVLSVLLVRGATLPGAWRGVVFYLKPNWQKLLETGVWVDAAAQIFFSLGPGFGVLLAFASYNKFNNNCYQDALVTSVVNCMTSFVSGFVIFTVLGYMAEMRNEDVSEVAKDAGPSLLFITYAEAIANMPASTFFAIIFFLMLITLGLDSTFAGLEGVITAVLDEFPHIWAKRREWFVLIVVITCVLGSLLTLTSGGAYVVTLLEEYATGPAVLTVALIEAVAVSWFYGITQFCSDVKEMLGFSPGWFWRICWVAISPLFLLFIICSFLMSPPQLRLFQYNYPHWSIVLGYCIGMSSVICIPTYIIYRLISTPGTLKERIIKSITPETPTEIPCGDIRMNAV
Procedure, shortened: (§2)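 Rats, three per group, were pretreated iv with blocker at 2 mg/kg in saline, or with saline as control, 10–15 min before tail-vein F-18 radioligand (about 20 µCi). Killed at 60 min and regional %ID/g determined. Specific binding = (region activity − cerebellum activity)/cerebellum activity; mean ± SD.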

Rattus norvegicus [7] = species on record: Rattus norvegicus; experiment: Regional uptake of [18F]AFA in frontal cortex of rat pretreated with compound nisoxetine; n=3; format: functional, organism-based; procedure, shortened: as §1
Rattus norvegicus [8] = species on record: Rattus norvegicus; experiment: Regional uptake of [18F]AFA in cerebellum of rat pretreated with compound GBR-12935; n=3; format: functional, organism-based; procedure, shortened: as §1
[9] = target: Sodium-dependent serotonin transporter (Rattus norvegicus) (UniProt P31652); experiment: Specific binding in rat hypothalamus at 30 min postinjection in vivo; format: functional, organism-based
Procedure, shortened: (§3)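 Male Sprague-Dawley rats, n=3 per time point, received about 20 µCi of F-18 radioligand in saline iv by tail vein and were killed at 10–120 min. %ID/g was measured with decay and tail-residual correction. Hypothalamic specific binding = (%ID/g hypothalamus − %ID/g cerebellum)/%ID/g cerebellum; mean ± SD.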

Rattus norvegicus [10] = species on record: Rattus norvegicus; experiment: Regional uptake of [18F]AFA in frontal cortex of rat pretreated with compound GBR-12935; n=3; format: functional, organism-based; procedure, shortened: as §1
[11] = target: Sodium-dependent serotonin transporter (Rattus norvegicus) (UniProt P31652); experiment: Specific binding in rat hypothalamus at 10 min postinjection in vivo; format: functional, organism-based; procedure, shortened: as §3
[12] = target: Sodium-dependent serotonin transporter (Rattus norvegicus) (UniProt P31652); experiment: Specific binding of [18F]AFA in rat frontal cortex after GBR-12935 treatment; n=3; format: functional, tissue-based; procedure, shortened: as §2
[13] = target: Sodium-dependent serotonin transporter (Rattus norvegicus) (UniProt P31652); experiment: Specific binding in rat hypothalamus at 120 min postinjection in vivo; format: functional, organism-based; procedure, shortened: as §3
Rattus norvegicus [14] = species on record: Rattus norvegicus; experiment: Regional uptake of [18F]AFA in hippocampus of rat pretreated with compound nisoxetine; n=3; format: functional, organism-based; procedure, shortened: as §1
[15] = target: Sodium-dependent serotonin transporter (Rattus norvegicus) (UniProt P31652); experiment: Specific binding of [18F]AFA in rat striatum after GBR-12935 treatment; n=3; format: functional, tissue-based; procedure, shortened: as §2
[16] = target: Sodium-dependent serotonin transporter (Rattus norvegicus) (UniProt P31652); experiment: Specific binding of [18F]AFA in rat hypothalamus after nisoxetine treatment; n=3; format: functional, tissue-based; procedure, shortened: as §2
[17] = target: Sodium-dependent serotonin transporter (Rattus norvegicus) (UniProt P31652); experiment: Specific binding of [18F]-AFA in rat striatum after nisoxetine treatment; n=3; format: functional, tissue-based; procedure, shortened: as §2
Rattus norvegicus [18] = species on record: Rattus norvegicus; experiment: Regional uptake of [18F]AFA in blood of rat pretreated with compound nisoxetine; n=3; format: functional, organism-based; procedure, shortened: as §1
[19] = target: Sodium-dependent serotonin transporter (Rattus norvegicus) (UniProt P31652); experiment: Specific binding of [18F]AFA in rat frontal cortex after citalopram treatment; n=3; format: functional, tissue-based; procedure, shortened: as §2
Rattus norvegicus [20] = species on record: Rattus norvegicus; experiment: Regional uptake of [18F]-AFA in blood of rat pretreated with compound GBR-12935; n=3; format: functional, organism-based; procedure, shortened: as §1
[21] = target: Sodium-dependent serotonin transporter (Rattus norvegicus) (UniProt P31652); experiment: Specific binding of [18F]AFA in rat thalamus after citalopram treatment; n=3; format: functional, tissue-based; procedure, shortened: as §2
Rattus norvegicus [22] = species on record: Rattus norvegicus; experiment: Regional uptake of [18F]AFA in striatum of rat pretreated with compound citalopram; n=3; format: functional, organism-based; procedure, shortened: as §1
Rattus norvegicus [23] = species on record: Rattus norvegicus; experiment: Regional uptake of [18F]AFA in striatum of rat pretreated with compound nisoxetine; n=3; format: functional, organism-based; procedure, shortened: as §1
[24] = target: Sodium-dependent serotonin transporter (Rattus norvegicus) (UniProt P31652); experiment: Specific binding in rat hypothalamus at 60 min postinjection in vivo; format: functional, organism-based; procedure, shortened: as §3
Rattus norvegicus [25] = species on record: Rattus norvegicus; experiment: Regional uptake of [18F]AFA in thalamus of rat pretreated with compound nisoxetine; n=3; format: functional, organism-based; procedure, shortened: as §1

Specific binding [6]: 1.37 %ID/g
Specific binding [9]: 2.27 %ID/g
Specific binding [11]: 0.98 %ID/g
Specific binding [12]: 3.83 %ID/g
Specific binding (dimensionless ratio) [13]: 8.37
Specific binding [15]: 4.37 %ID/g
Specific binding [16]: 5.24 %ID/g
Specific binding [17]: 3.59 %ID/g
Specific binding [19]: 0.36 %ID/g
Specific binding [21]: 1.05 %ID/g
Specific binding [24]: 4.56 %ID/g
Compound: CN(C)Cc1ccccc1Sc1ccc(CF)cc1N
Uptake (Rattus norvegicus [1]): 0.13 %ID/g
Uptake (Rattus norvegicus [2]): 0.08 %ID/g
Uptake (Rattus norvegicus [3]): 0.09 %ID/g
Uptake (Rattus norvegicus [4]): 0.87 %ID/g
Uptake (Rattus norvegicus [5]): 0.17 %ID/g
Uptake (Rattus norvegicus [7]): 0.72 %ID/g
Uptake (Rattus norvegicus [8]): 0.13 %ID/g
Uptake (Rattus norvegicus [10]): 0.76 %ID/g
Uptake (Rattus norvegicus [14]): 0.47 %ID/g
Uptake (Rattus norvegicus [18]): 0.11 %ID/g
Uptake (Rattus norvegicus [20]): 0.11 %ID/g
Uptake (Rattus norvegicus [22]): 0.12 %ID/g
Uptake (Rattus norvegicus [23]): 0.58 %ID/g
Uptake (Rattus norvegicus [25]): 0.65 %ID/g
